Rows were chosen to be rich in hits. Some 1.6% of all compounds tested hit in one or more screens of this group.
PKA-R2B activ: PKA-R2B complex activation. P22694+P31323. PKA-R2B holoenzyme dissociation, Cy5-IP20 fluorescence polarization; R2B truncated from residue 108, S112A mutant; 0% DMSO only, 100% 113 µM cGMP. activation, % at 11.4 µM. 0.079% of 340,000 active;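 active means activation above a cutoff set at the mean over all compounds plus 3 SD, cut at about 18% in these data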;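 further: higher means more holoenzyme dissociation and a rise in polarization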
Target sequence (P31323 whole entry, looked up, other chains not shown, the tested form may be a part): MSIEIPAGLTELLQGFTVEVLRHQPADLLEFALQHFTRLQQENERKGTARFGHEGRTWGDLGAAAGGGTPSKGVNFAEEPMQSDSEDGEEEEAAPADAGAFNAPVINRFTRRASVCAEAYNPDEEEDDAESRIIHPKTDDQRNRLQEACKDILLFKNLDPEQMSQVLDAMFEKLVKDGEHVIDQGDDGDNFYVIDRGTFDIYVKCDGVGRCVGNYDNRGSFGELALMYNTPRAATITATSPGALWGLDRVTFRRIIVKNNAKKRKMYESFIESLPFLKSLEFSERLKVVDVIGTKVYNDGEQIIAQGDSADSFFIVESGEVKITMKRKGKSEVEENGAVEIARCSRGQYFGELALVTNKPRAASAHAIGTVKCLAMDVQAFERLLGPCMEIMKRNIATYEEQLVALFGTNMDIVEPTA
PKA-R1A activ: activators of PKA-R1A complex; PKA-R1A dissociation, Cy5-IP20 fluorescence polarization; scaled: DMSO 0%, 113 µM cGMP 100%; 0.083% of 340,000 active; activation, % at 11.4 µM; AID 504707; P00514+P68181;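 active means percent activation above the mean of all tested compounds plus 3 SD, cut at about 19% in these data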;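 further: higher means more PKAc released from R1A so a rise in polarization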
HKDC1 inhibitor: inhibitors of human hexokinase HKDC1; Q2TB90; inhibition, % at 20 µM; 0.16% of 340,000 active; AID 493160; recombinant HKDC1, G6PDH/diaphorase resazurin coupled fluorescence;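 active means inhibition above about 35% when tested at 20 µM, limit read from the data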;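 further: plate controls were DMSO wells with enzyme for no effect and DMSO wells lacking enzyme for full effect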
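Assay system: in-house recombinant HK5 (HKDC1) enzyme. Input: HKDC1 at 5 µg/mL. Medium: Tris pH 8.0 buffer with MgCl2, Tween-20, BSA, BME. Dosing: single 20 µM dose. Schedule: 90 min reaction incubation at room temperature, dark. Signal: resazurin-to-resorufin fluorescence via G6PDH and diaphorase coupling, 525/613 nm. Controls: DMSO-enzyme wells negative, buffer-substituted wells positive.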
ATG4B inhibitor: blocks human ATG4B protease cleavage of LC3 substrate. inhibition, % at 8.33 µM. AID 504462. 0.51% of 340,000 active. ATG4B cleavage of LC3-PLA2, NBD-HPC fluorescence, 1 h. Q9Y4P1; in the data active means inhibition above about 40%
PfGluPho inh: PfG6PD (Plasmodium falciparum) enzyme inhibition | PfGluPho enzyme, NADPH resazurin-diaphorase fluorescence | inhibition, % at 20 µM | 0.78% of 350,000 active;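 active means inhibition reaching at least a set limit at 20 µM in the primary screen, cut at about 59% in these data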;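 further: 0% = DMSO wells with substrate and 100% = DMSO wells lacking glucose-6-phosphate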
T cell HTS: T cell immune modulators affecting CD8 T cell-vesicle binding; 0.068% of 330,000 active; response (vesicle binding), % at 7 µM; 2C CD8+ T cell-vesicle binding, flow cytometry; hits give low values;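 active means response, share of CD8 T cells binding vesicles, and their 90th percentile fluorescence all below set limits, cut at about 80% in these data, passing the limit was not always enough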;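 further: values below 100% mean blocked vesicle binding to the CD8+ T cells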
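incubation = binding step 1.5 h, 37 °C, antibody labelling 20 min, ice | test system = 2C mouse CD8+ T cells | read-out basis = percent CD8+ FL2 mean versus row control | controls = Peptide-free naked vesicles (low) and QL9 vesicles with 0.7% DMSO vehicle (high) | detection = flow cytometry of vesicle-bound cells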
ATG4B confirm: confirmation of human ATG4B inhibitors; inhibition, % at 8.33 µM; ATG4B protease fluorescent substrate cleavage assay; shares compounds with ATG4B inhibitor; 92% of 320 active; in the data active means inhibition above about 39%
PLA2 counter: counter-screen for ATG4B inhibitors: human phospholipase A2 | shares compounds with ATG4B inhibitor | purified PLA2, NBD-C6-HPC fluorescence, 45 min | inhibition, % at 8.33 µM | 66% of 1,600 active; in the data active means inhibition above about 50%
Target sequence (P04054 whole entry, looked up): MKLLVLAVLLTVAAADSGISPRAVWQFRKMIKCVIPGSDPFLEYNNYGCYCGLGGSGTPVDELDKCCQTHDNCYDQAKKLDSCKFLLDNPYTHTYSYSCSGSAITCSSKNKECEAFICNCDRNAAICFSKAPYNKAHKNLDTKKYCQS
PfGluPho conf: confirmation of Plasmodium falciparum G6PD inhibitors. 34% of 2,400 active. inhibition, % at 20 µM. shares compounds with PfGluPho inh. AID 504753. recombinant PfGluPho, NADPH-diaphorase-resazurin fluorescence;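 active means inhibition of at least 50% at 20 µM in any single replicate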;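 further: 0% = DMSO with substrate and 100% = DMSO lacking glucose-6-phosphate substrate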
* = called active by the depositor; / = not tested or not shown.

SMILES | PKA-R2B activ | PKA-R1A activ | HKDC1 inhibitor | ATG4B inhibitor | PfGluPho inh | T cell HTS | PLA2 counter | others
Oc1ccc2ccccc2c1/C=N/c1nc2c(s1)CCCC2 | 6 | 3 | 27 | -4 | 43 | 267 | /
Cc1cccc2cc(CN(Cc3cccs3)Cc3nnnn3Cc3ccccc3)c(=O)[nH]c12 | 2 | -6 | -1 | 49* | 17 | 285 | 62*
O=C(Oc1cncc(Cl)c1)c1sccc1Cl | -3 | 2 | 11 | 98* | -9 | 173 | -12
CCOC(=O)c1c(C)[nH]c(C(=O)COC(=O)COc2ccccc2C=O)c1C | -8 | -8 | 10 | 47* | 13 | 204 | 45 | ATG4B confirm=56*
NC(=O)C1CCCN(C(=O)c2ccc3c(c2)NC(=O)CS3)C1 (stereo not drawn) | -21 | 0 | -7 | 2 | -3 | 331 | /
CCOc1ccc(C2=NNC(c3cccs3)=Nc3ccc(OC)cc32)cc1 | 0 | 3 | 3 | 59* | 3 | 109 | 73*
Cc1cc(/C=C2\Cc3ccccc3C2=O)c(C)n1-c1ccccc1 | -5 | -9 | 2 | 62* | 59* | 173 | 62* | PfGluPho conf=15
CCC1=Nc2cc(C(=O)N3CCCCC3)ccc2Sc2ccc(C)cc21 | 13 | 9 | 1 | 52* | -11 | 418 | 57*
COc1ccc(OC)c(CN2CCN(C(=O)c3cc(S(=O)(=O)N4CCOCC4)ccc3C)CC2)c1 | / | / | -5 | 2 | -16 | / | /
NC(=O)c1ccc(NC(=O)CCN=C2NS(=O)(=O)c3ccccc32)cc1 | 4 | 3 | 2 | 4 | -3 | 169 | /
COc1ccccc1NS(=O)(=O)c1cccc(-n2c(O)c(C=Nc3ccccc3C(=O)O)c3ccccc3c2=O)c1 | -7 | 1 | 24 | 51* | -22 | 343 | 74*
O=C(C=C=Nc1ccccc1)C(=O)N=C=Cc1ccccc1 | 1 | -4 | 6 | 3 | -18 | 121 | /
COc1ccc(C(OCC(O)CN2CCC(O)CC2)c2ccc(OC)cc2)cc1 (stereo not drawn) | -6 | 4 | 0 | -6 | -2 | 199 | /
CC1=C(C(=O)N(C)C)CC(CC(=O)NCCCCc2ccccc2)C(=O)N1Cc1ccc(C(C)(C)C)cc1 (stereo not drawn) | 1 | 0 | / | / | 11 | / | /
COc1ccc(S(=O)(=O)NC2CC2)cc1-n1cnnn1 | / | / | 13 | -4 | -8 | 737 | /
CCCCCCNC(=O)CC(c1ccccc1)c1cc(Br)ccc1O (stereo not drawn) | -10 | -7 | 2 | 41* | 17 | 287 | 56*
CC(C)(C)c1ccc(C(=O)C2CCCN(C(=O)c3ccccn3)C2)cc1 (stereo not drawn) | -3 | -10 | 4 | 43* | -8 | / | 43 | ATG4B confirm=81*
O=C(NCc1c(Cl)cccc1Oc1ccccc1)c1ccccc1 | -10 | -9 | -2 | 47* | 7 | 504 | 57*
NC(=S)NN=C1c2ccccc2-c2ccccc21 | -5 | 7 | 0 | -34 | 7 | 224 | /
O=C(NCC1CCCO1)c1cn(Cc2ccccc2Cl)nc1-c1ccccc1 (stereo not drawn) | 4 | -2 | -4 | -3 | -9 | / | /
O=C(O)c1cc(-c2ccc(-c3c(-c4ccc5c(c4)OCO5)noc3-c3ccsc3)cc2)nc2ccccc12 | 5 | 5 | 4 | 62* | -2 | 486 | 34 | ATG4B confirm=18
COCCNC(=O)/C(C#N)=C/c1c(N2CCN(c3ccccc3)CC2)nc2c(C)cccn2c1=O | 1 | 3 | 2 | 40* | 1 | 114 | 45 | ATG4B confirm=65*
COc1ccccc1CNC(=O)C(CCSC)NC(=O)c1cccc(S(=O)(=O)N2CCOCC2)c1 (stereo not drawn) | 5 | -6 | -6 | -9 | -6 | 344 | /
COC(=O)c1cccc(NC(=S)Nc2cccc(Cl)c2C)c1 | 4 | 5 | -4 | 58* | -6 | 300 | 56*
C=CCC1CCCCC1=C(C#N)c1ccccc1 (stereo not drawn) | -1 | -1 | / | / | -19 | / | /
SMILES | PKA-R2B activ | PKA-R1A activ | HKDC1 inhibitor | ATG4B inhibitor | PfGluPho inh | T cell HTS | PLA2 counter | others
COc1ccc2[nH]c(C(=O)N3CCN(Cc4ccccc4)CC3)cc2c1OC | 1 | 3 | 6 | -8 | 3 | 298 | /
Cc1c(F)cccc1NS(=O)(=O)c1ccc(N2CCCC2=O)cc1 | 0 | -8 | 0 | -2 | -20 | / | /
O=C(/C=C/Sc1ccccc1)c1ccc(Cl)cc1 | 3 | 1 | 20 | -5 | 12 | 328 | /
O=C(CSCc1c(F)cccc1Cl)NNC(=S)NC1CCCCC1 | 3 | 0 | -4 | 66* | -15 | 370 | 63*
Cc1sc(NC(=O)c2ccccc2)c(C(=O)c2ccccc2)c1C | 0 | -9 | -18 | 50* | 63* | 213 | 43 | ATG4B confirm=73*;PfGluPho conf=37
O=C(c1ccco1)N1CCN(c2nc(C3CC3)nc3sc4c(c23)CCCC4)CC1 | -2 | 1 | 1 | 93* | 0 | 166 | 91*
O=C1c2ccccc2C(=O)N1CCCc1c[nH]c2ccc(Cl)cc12 | 0 | -11 | 0 | 53* | 7 | 253 | 50
Cc1ccc(O)c(-c2cc(-c3ccccc3C)[nH]n2)c1 | -20 | -8 | -3 | 55* | 12 | / | 62*
C[C@H]1CN([C@@H](C)CO)C(=O)c2cc(C3=CCCC3)cnc2O[C@@H]1CN(C)C(=O)c1ccncc1 | -1 | -6 | / | / | -4 | / | /

Assay outcomes deposited in PubChem by several laboratories.
